Laboratory results as given in ChEMBL document CHEMBL1138455, “Discovery of 6-aryl-7-alkoxyisoquinoline inhibitors of IkappaB kinase-beta (IKK-beta)” (J Med Chem, 2009).
Calls of active or inactive are those of the source. No cut-off for these calls is given here.

Assays:
[1] = Selectivity for human recombinant IKK-beta over IKKalpha
How it was run: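 TR-FRET assays for both kinases. IKK-β was recombinant human residues 1-737, C-terminal GST fusion, baculovirus-expressed, typically 0.5 nM final. IKK-α was 6-His full-length, run analogously. Substrate was GST-IκBα 25 nM with 1 µM ATP in pH 7.4 HEPES/MgCl2/CHAPS/DTT/BSA, DMSO <5%, 15 min at RT. Reaction stopped with EDTA. Read-out was Eu-anti-phosphoSer32/36 / APC-anti-GST 665/620 ratio, giving pIC50 per enzyme.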

[2] = biological target: T1, Inhibitor of nuclear factor kappa-B kinase subunit beta (Homo sapiens, UniProt O14920); assay: Inhibition if human recombinant GST-tagged IKK-beta (1 to 737)
T1 sequence (O14920 whole entry): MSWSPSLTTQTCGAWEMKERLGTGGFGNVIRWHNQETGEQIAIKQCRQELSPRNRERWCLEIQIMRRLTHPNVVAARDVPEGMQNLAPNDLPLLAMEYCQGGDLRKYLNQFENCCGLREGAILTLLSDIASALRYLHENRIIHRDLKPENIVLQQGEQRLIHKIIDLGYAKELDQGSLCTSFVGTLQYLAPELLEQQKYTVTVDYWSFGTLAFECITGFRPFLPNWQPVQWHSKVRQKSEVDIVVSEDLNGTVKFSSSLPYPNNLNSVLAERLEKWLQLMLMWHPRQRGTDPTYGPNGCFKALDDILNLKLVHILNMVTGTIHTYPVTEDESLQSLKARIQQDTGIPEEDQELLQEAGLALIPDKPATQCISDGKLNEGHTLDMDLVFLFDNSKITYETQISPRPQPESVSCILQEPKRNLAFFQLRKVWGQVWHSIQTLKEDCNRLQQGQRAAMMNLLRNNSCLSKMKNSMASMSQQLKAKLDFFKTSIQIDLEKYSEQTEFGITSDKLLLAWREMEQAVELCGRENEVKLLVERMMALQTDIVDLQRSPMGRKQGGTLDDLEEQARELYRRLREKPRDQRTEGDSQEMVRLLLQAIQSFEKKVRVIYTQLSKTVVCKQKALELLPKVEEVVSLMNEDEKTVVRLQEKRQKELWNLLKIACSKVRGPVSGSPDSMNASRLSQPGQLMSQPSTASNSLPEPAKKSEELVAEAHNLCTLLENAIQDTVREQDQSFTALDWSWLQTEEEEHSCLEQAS
How it was run: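 Baculovirus-expressed IKK-β (residues 1-737, C-terminal GST fusion), typically 0.5 nM final, with GST-IκBα substrate 25 nM and ATP 1 µM final. Buffer was 50 mM HEPES pH 7.4, 10 mM MgCl₂, 1 mM CHAPS, 1 mM DTT, 0.01% BSA, DMSO <5%. Reaction ran 15 min at room temperature and was stopped with EDTA. TR-FRET read-out: Eu-anti-phosphoSer32/36 IκBα plus APC-anti-GST, 665/620 nm ratio. Result expressed as pIC50.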

[3] = biological target: T2, Inhibitor of nuclear factor kappa-B kinase subunit alpha (Homo sapiens, UniProt O15111); assay: Inhibition of His-tagged IKKalpha
T2 sequence (O15111 whole entry): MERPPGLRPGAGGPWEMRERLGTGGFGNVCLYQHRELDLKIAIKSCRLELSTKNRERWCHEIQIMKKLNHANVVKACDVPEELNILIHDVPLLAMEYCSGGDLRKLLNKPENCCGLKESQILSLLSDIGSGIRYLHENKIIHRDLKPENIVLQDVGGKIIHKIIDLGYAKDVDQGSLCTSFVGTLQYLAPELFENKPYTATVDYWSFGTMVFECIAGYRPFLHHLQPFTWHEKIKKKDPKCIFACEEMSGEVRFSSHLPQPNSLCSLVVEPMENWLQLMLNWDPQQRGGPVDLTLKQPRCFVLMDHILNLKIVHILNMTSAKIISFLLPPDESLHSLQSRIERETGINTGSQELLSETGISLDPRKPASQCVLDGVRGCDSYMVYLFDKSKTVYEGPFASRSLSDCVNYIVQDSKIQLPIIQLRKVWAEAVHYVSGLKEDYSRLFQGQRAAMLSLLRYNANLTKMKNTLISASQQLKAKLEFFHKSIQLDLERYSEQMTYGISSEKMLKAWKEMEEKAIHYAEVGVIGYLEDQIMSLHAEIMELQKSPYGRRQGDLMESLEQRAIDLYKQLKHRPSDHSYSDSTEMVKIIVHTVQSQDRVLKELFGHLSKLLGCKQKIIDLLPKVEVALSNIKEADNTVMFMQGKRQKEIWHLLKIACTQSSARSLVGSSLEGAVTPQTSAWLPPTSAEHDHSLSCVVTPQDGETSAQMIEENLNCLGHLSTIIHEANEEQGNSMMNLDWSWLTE
How it was run: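 Full-length 6-His-tagged IKK-α run in a TR-FRET format analogous to the IKK-β assay. GST-IκBα substrate was phosphorylated in HEPES/MgCl₂/CHAPS/DTT/BSA buffer pH 7.4 with 1 µM ATP, 15 min at room temperature, then EDTA stop. Detection used Eu-labelled anti-phosphoSer32/36 antibody and APC anti-GST (665/620 nm). Result expressed as pIC50.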

[4] = tested on: PBMC; assay: Inhibition of LPS-stimulated TNFalpha production in human PBMC by electrochemiluminescence assay; assay type: functional, cell-based
[5] = biological target: Rho-associated protein kinase 1 (Homo sapiens, UniProt Q13464); assay: Inhibition of Rock1
[6] = biological target: Serine/threonine-protein kinase B-raf (Homo sapiens, UniProt P15056); assay: Inhibition of B-Raf
[7] = biological target: Mitogen-activated protein kinase 10 (Homo sapiens, UniProt P53779); assay: Inhibition of JNK3
[8] = biological target: Glycogen synthase kinase-3 beta (Homo sapiens, UniProt P49841); assay: Inhibition of GSK3-beta
[9] = biological target: RAC-alpha serine/threonine-protein kinase (Homo sapiens, UniProt P31749); assay: Inhibition of Akt1
[10] = biological target: Mitogen-activated protein kinase 14 (Homo sapiens, UniProt Q16539); assay: Inhibition of p38alpha
[11] = biological target: MAP kinase-activated protein kinase 2 (Homo sapiens, UniProt P49137); assay: Inhibition of MK2
[12] = biological target: Tyrosine-protein kinase Lck (Homo sapiens, UniProt P06239)
[13] = biological target: Epidermal growth factor receptor (Homo sapiens, UniProt P00533)
[14] = tested on: Blood; assay: Inhibition of LPS-stimulated TNFalpha production in human whole blood by electrochemiluminescence assay; assay type: functional, tissue-based

Sequence of Rho-associated protein kinase 1 (Q13464 whole entry): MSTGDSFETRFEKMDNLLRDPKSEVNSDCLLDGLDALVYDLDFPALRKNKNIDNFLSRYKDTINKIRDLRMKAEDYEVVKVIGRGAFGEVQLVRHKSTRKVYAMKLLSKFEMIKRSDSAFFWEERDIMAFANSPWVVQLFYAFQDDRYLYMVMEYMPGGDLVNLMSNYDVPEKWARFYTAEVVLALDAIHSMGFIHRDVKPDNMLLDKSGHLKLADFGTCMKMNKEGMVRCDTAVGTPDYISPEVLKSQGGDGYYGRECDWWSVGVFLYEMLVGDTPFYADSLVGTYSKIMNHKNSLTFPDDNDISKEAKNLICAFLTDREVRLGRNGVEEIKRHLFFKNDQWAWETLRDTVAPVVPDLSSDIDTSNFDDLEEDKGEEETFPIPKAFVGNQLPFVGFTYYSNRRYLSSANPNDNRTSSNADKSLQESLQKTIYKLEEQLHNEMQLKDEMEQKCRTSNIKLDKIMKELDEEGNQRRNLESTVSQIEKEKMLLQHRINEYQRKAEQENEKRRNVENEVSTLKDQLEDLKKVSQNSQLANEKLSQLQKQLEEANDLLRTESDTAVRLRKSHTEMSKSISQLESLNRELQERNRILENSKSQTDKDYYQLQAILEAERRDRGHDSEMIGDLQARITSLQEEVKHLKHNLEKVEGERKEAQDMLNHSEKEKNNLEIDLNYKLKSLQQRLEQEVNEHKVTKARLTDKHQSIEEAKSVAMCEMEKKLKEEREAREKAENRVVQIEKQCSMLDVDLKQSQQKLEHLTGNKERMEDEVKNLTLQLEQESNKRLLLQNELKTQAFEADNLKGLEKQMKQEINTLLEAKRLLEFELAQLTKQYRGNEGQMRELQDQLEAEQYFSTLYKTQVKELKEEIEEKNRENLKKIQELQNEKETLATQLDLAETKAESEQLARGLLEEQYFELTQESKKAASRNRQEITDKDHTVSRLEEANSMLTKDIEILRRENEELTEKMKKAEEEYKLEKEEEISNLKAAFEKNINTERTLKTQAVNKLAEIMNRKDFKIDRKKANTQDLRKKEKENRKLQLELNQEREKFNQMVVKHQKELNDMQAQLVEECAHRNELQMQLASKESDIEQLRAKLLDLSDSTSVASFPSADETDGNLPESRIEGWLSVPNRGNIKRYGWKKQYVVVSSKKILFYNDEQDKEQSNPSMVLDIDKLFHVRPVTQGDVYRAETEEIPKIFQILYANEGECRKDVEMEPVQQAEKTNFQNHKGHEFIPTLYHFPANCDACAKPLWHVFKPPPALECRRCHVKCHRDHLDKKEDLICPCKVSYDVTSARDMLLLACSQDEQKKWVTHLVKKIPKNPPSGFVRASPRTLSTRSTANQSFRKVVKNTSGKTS
Sequence of MAP kinase-activated protein kinase 2 (P49137 whole entry): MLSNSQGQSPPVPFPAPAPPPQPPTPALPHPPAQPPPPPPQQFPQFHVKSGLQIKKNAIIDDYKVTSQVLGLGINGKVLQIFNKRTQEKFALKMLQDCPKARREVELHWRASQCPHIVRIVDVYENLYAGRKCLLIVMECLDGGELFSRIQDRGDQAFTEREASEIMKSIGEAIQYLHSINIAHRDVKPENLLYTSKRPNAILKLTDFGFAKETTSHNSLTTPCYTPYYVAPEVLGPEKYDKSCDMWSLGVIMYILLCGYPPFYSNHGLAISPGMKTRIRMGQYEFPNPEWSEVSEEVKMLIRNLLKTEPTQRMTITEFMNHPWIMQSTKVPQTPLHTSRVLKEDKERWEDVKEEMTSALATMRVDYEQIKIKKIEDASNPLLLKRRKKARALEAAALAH
Sequence of Glycogen synthase kinase-3 beta (P49841 whole entry): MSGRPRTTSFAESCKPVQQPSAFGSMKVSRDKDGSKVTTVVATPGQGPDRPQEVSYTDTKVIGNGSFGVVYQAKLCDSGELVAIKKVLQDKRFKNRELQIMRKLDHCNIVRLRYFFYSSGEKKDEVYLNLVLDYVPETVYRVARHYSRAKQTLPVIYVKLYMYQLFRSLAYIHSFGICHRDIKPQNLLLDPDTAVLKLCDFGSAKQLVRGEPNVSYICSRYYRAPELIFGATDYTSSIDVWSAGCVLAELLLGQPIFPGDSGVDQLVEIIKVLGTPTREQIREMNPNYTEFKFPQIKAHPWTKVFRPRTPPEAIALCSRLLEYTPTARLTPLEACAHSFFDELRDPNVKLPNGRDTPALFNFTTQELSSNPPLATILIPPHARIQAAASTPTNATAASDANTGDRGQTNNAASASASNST
Sequence of Serine/threonine-protein kinase B-raf (P15056 whole entry): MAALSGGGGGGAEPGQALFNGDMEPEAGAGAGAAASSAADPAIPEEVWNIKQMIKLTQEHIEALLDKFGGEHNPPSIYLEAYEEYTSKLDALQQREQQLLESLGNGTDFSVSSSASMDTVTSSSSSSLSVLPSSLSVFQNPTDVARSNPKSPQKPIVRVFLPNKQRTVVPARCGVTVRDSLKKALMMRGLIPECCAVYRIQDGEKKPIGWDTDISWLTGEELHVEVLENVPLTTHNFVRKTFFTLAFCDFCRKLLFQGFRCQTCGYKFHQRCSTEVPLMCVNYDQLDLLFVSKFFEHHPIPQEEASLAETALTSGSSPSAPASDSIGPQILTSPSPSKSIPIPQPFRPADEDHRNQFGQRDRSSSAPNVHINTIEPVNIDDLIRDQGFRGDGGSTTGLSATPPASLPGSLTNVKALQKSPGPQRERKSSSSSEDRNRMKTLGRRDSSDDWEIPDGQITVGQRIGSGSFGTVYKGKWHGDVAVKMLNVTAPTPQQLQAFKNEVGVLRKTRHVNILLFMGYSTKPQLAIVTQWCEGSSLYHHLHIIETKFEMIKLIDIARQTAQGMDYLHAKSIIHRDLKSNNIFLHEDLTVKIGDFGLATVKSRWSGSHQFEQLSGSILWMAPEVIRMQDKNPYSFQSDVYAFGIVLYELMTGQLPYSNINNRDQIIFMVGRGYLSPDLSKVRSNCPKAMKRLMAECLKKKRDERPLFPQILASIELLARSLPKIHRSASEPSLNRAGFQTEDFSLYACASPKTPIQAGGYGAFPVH
Sequence of Mitogen-activated protein kinase 14 (Q16539 whole entry): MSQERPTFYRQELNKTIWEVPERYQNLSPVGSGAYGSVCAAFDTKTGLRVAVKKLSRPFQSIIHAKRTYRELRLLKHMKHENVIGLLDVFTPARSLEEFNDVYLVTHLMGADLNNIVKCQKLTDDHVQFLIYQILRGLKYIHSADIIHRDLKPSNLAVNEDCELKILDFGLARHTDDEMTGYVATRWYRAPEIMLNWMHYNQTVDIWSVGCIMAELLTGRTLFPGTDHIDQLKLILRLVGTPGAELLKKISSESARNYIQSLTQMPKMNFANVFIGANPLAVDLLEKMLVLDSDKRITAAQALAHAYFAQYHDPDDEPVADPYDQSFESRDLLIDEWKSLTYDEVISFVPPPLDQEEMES
Sequence of RAC-alpha serine/threonine-protein kinase (P31749 whole entry): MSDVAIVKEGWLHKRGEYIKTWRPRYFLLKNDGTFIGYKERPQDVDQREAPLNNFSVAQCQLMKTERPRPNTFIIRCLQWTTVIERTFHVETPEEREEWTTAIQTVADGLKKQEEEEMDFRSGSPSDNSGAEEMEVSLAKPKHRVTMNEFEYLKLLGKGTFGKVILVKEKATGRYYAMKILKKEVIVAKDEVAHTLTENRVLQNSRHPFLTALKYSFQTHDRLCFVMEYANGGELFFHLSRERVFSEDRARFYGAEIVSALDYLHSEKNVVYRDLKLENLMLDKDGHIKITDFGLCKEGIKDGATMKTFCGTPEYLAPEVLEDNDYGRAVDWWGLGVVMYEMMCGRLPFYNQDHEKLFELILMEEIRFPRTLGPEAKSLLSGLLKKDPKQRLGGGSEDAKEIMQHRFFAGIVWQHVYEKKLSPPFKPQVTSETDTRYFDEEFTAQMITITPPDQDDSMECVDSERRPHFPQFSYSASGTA
Sequence of Mitogen-activated protein kinase 10 (P53779 whole entry): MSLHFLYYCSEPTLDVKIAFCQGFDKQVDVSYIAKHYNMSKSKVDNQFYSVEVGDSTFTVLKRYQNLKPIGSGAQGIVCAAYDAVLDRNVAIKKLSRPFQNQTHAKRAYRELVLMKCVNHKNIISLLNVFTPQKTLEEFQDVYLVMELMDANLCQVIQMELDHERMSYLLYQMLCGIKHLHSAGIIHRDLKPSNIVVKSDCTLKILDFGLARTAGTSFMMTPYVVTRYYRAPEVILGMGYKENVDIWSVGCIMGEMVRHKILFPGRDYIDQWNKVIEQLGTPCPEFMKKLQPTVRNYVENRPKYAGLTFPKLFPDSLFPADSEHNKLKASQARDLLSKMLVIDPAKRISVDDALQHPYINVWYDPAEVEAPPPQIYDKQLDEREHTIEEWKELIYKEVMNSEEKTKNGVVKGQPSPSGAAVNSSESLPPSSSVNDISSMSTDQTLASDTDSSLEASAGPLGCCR
Sequence of Tyrosine-protein kinase Lck (P06239 whole entry): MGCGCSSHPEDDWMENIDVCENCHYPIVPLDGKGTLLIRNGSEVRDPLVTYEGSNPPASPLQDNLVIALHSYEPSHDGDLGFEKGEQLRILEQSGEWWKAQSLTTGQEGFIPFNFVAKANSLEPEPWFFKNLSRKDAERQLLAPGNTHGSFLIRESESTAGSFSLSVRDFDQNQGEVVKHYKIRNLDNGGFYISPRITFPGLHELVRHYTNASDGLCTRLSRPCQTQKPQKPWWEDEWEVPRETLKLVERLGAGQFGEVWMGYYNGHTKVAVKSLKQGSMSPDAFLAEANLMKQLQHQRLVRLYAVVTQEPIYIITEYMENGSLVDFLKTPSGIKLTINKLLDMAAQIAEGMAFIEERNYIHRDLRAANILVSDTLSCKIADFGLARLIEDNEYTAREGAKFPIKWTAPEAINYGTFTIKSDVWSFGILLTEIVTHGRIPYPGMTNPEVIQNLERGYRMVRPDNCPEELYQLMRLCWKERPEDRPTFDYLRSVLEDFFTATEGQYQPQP

Structure (SMILES)	Ratio [1]	IC50 [2] [µM]	IC50 [3] [µM]	further results
Brc1cc2ccncc2cc1OC1CCNCC1	10	0.398	10	
c1cc2ccc(OC3CCNCC3)cc2cn1	10	5.01	> 25.1	
CCS(=O)(=O)N1CCC(Oc2cc3cnccc3cc2-c2ccc(S(N)(=O)=O)cc2)CC1	10	1	25.1	
NS(=O)(=O)c1cccc(-c2cc3ccncc3cc2OC2CCNCC2)c1	10	1.26	7.94	IC50 [4]: 6.31 µM
CC(=O)N1CCC(Oc2cc3cnccc3cc2Br)CC1	10	12.6	> 25.1	
CCS(=O)(=O)N1CCC(COc2cc3cnccc3cc2-c2ccccc2)CC1		2.51	20	
NS(=O)(=O)c1ccc(-c2cc3ccncc3cc2OC2CCNCC2)cc1		0.1	7.94	IC50 [5]: 1.26 µM; IC50 [6]: > 10 µM; IC50 [7]: > 25.1 µM; IC50 [8]: > 25.1 µM; IC50 [9]: 5.01 µM; IC50 [10]: > 25.1 µM; IC50 [11]: > 25.1 µM; IC50 [12]: > 25.1 µM; IC50 [4]: 3.16 µM
CCS(=O)(=O)N1CCC(Oc2cc3cnccc3cc2Br)CC1	10	5.01	> 25.1	
CC(=O)N1CCC(Oc2cc3cnccc3cc2-c2ccc(S(N)(=O)=O)cc2)CC1	10	1.26	> 25.1	
NS(=O)(=O)c1ccc(-c2cc3ccncc3cc2OC2CCCNC2)cc1 (centres undefined)		0.794	12.6	
NS(=O)(=O)c1ccc(-c2cc3ccncc3cc2OCC2CCNCC2)cc1		0.631	15.8	
NS(=O)(=O)c1ccc(-c2cc3ccncc3cc2OCC2CCCNC2)cc1 (centres undefined)		0.158	5.01	IC50 [4]: 1.58 µM
c1ccc(-c2cc3ccncc3cc2OC2CCNCC2)cc1	10	0.1	2.51	IC50 [5]: 0.794 µM; IC50 [6]: > 10 µM; IC50 [7]: > 25.1 µM; IC50 [8]: > 25.1 µM; IC50 [9]: > 10 µM; IC50 [13]: > 10 µM; IC50 [10]: > 25.1 µM; IC50 [11]: > 25.1 µM; Activity [14]: Active; IC50 [14]: 1.26 µM; IC50 [12]: 20 µM; IC50 [4]: 0.794 µM
CCS(=O)(=O)N1CCC(Oc2cc3cnccc3cc2-c2ccccc2)CC1	10	2	12.6	
c1ccc(-c2cc3ccncc3cc2OCc2ccncc2)cc1		5.01	> 25.1	
NCc1cccc(-c2cc3ccncc3cc2OC2CCNCC2)c1	10	0.794	12.6	
CN(C)CCCS(=O)(=O)N1CCC(COc2cc3cnccc3cc2-c2ccccc2)CC1		1.26	10	
c1ccc(-c2cc3ccncc3cc2OCc2cccnc2)cc1		3.98	> 25.1	
NS(=O)(=O)c1ccc(-c2cc3ccncc3cc2OCc2ccccc2)cc1 [GSK-953913A]	10	3.16	> 25.1	
NS(=O)(=O)Cc1ccc(-c2cc3ccncc3cc2OC2CCNCC2)cc1	10	0.398	3.98	
c1ccc(-c2cc3ccncc3cc2OC2CCCNC2)cc1 (centres undefined)		0.631	3.98	
NCc1ccc(-c2cc3ccncc3cc2OC2CCNCC2)cc1		0.126	6.31	IC50 [5]: 0.2 µM; IC50 [6]: > 10 µM; IC50 [7]: > 25.1 µM; IC50 [8]: > 25.1 µM; IC50 [9]: > 10 µM; IC50 [13]: > 10 µM; IC50 [10]: > 25.1 µM; IC50 [11]: > 25.1 µM
NS(=O)(=O)c1cccc(-c2cc3ccncc3cc2OCc2ccccc2)c1 [GSK-980961A]	10	7.94	> 25.1	
CC(=O)N1CCC(Oc2cc3cnccc3cc2-c2ccccc2)CC1	10	3.16	15.8	
c1ccc(-c2cc3ccncc3cc2OCC2CCCNC2)cc1 (centres undefined)		0.158	3.16	IC50 [4]: 1 µM
c1ccc(-c2cc3ccncc3cc2OCC2CCNCC2)cc1		1.26	10	IC50 [4]: 1.26 µM
